Source: ChEMBL document CHEMBL3797089, “Morusin Induces TRAIL Sensitization by Regulating EGFR and DR5 in Human Glioblastoma Cells” (J Nat Prod, 2016)
Calls of active or inactive are those of the source. The rule behind the calls is not given here.

What was measured:
[1] = Cytotoxicity against human U373MG cells assessed as reduction in cell viability after 24 hrs by MTT assay; type: functional, cell-based, U-373MG ATCC; settings: U373 MG
Method in brief: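 Seeded 3–5 × 10^3 cells/well, treated the next day with a range of morusin (DMSO stock) for 24 h, 37 °C, 5% CO2. Then fresh medium with 1 mg/mL MTT for 2 h at 37 °C, lysis buffer overnight at 37 °C, OD 570 nm. Mean ± SD from at least three independent experiments in triplicate.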

[2] = Cytotoxicity against human U251MG cells assessed as reduction in cell viability measured up to 20 uM after 24 hrs by MTT assay in presence of TRAIL; type: functional, U-251
Method in brief: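 MTT viability. 3–5 × 10^3 cells/well, treated the next day with TRAIL 100 ng/mL plus increasing morusin concentrations for 24 h. 1 mg/mL MTT for 2 h at 37 °C, lysis overnight, OD 570 nm. Living-cell fractions were used for combination index analysis. Mean ± SD, at least three independent experiments.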

U-87 MG [3] = assay: Induction of apoptosis in human U87MG cells assessed as increase in cleaved PARP levels at 2.5 uM after 24 hrs by Western blot analysis in presence of TRAIL; type: functional, cell-based; settings: U-87MG ATCC
Method in brief: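 U87MG and T98G given TRAIL 25 ng/mL plus morusin 2.5 μM together for 24 h; single-agent arms used TRAIL 50 ng/mL or morusin 5 μM. Lysates immunoblotted for cleaved caspase 3, 8, 9 and cleaved PARP, with β-actin as internal control.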

U-87 MG [4] = assay: Induction of DR5 expression in human U87MG cells at 25 uM after 24 hrs by FITC-conjugated flow cytometric analysis; type: functional, cell-based; settings: U-87MG ATCC
Method in brief: (§1)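 Cells given 25 μM morusin for 24 h, then stained on ice for 30 min with 0.5 μg/mL FITC-conjugated anti-DR4, anti-DR5 or isotype IgG in FACS buffer. Surface expression read by flow cytometry.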

U373 MG [5] = assay: Induction of DR5 expression in human U373MG cells at 25 uM after 24 hrs by FITC-conjugated flow cytometric analysis; type: functional, cell-based; settings: U-373MG ATCC; method in brief: as §1
U-251 [6] = assay: Induction of DR4 expression in human U251MG cells at 25 uM after 24 hrs by FITC-conjugated flow cytometric analysis; type: functional, cell-based; method in brief: as §1
U-87 MG [7] = assay: Induction of DR5 mRNA expression in human U87MG cells at 25 uM after 24 hrs by RT-qPCR analysis; type: functional, cell-based; settings: U-87MG ATCC
Method in brief: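 U87MG held at 25 μM morusin for the times indicated. Total RNA extracted; 1 μg reverse transcribed; DR5 mRNA measured by RT-qPCR against GAPDH. Mean ± SD.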

[8] = Cytotoxicity against human U87MG cells transfected DR5 siRNA assessed as cell death after 24 hrs by MTT assay in presence of TRAIL; type: functional, U-87MG ATCC
Method in brief: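 U87MG cells were transiently transfected with scrambled control or DR5 siRNA by lipofection. At 48 h after transfection they were cotreated with TRAIL at 50 ng/mL and test compound at 20 μM for 24 h. Viability was read by MTT: 1 mg/mL for 2 h at 37 °C, lysis overnight, OD at 570 nm. Data are mean ± SD from ≥3 independent experiments.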

[9] = Reduction of survivin expression in human U373MG cells after 24 hrs by Western blot analysis; type: functional, cell-based; settings: U-373MG ATCC
Method in brief: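 U87MG (MEM) and U373MG (RPMI) cells were given graded morusin concentrations for 24 h. Whole-cell extracts were immunoblotted for anti-apoptotic proteins, with β-actin as loading control.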

[10] = Reduction of XIAP mRNA expression in human U87MG cells after 24 hrs by RT-qPCR analysis; type: functional, cell-based; settings: U-87MG ATCC
Method in brief: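 U87MG cells were treated with graded morusin for 24 h. Total RNA was extracted with TRI Reagent, and 1 μg was reverse transcribed. XIAP and survivin mRNA were quantified by RT-qPCR, normalized to GAPDH. Results are mean ± SD from at least three independent experiments; unpaired t-test.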

[11] = Reduction of survivin mRNA expression in human U87MG cells at 25 uM by RT-qPCR analysis; type: functional, cell-based; settings: U-87MG ATCC, TDE = time-dependent effect
Method in brief: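 U87MG cells were exposed to 25 μM morusin over a time course. Total RNA (1 μg) was reverse transcribed, and XIAP and survivin transcripts were measured by RT-qPCR against GAPDH. Results are mean ± SD from at least three independent experiments.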

[12] = Reduction of PDGFR expression in human U87MG cells at 25 uM after 24 hrs by Western blot analysis; type: functional, cell-based; settings: U-87MG ATCC
Method in brief: (§2)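 LN18, U87MG, T98G, U251MG and U373MG glioblastoma cells were exposed to morusin for 24 h. Cells were maintained in DMEM, MEM or RPMI with 10% FBS at 37 °C and 5% CO2. Whole-cell lysates were Western blotted for receptor proteins, with β-actin as internal control.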

[13] = Reduction of PDGFR expression in human LN18 cells at 25 uM after 24 hrs by Western blot analysis; type: functional, cell-based; settings: LN-18; method in brief: as §2
[14] = molecular target: Epidermal growth factor receptor (Homo sapiens) (UniProt P00533); assay: Inhibition of EGFR phosphorylation in human U87MG cells measured up to 25 uM after 24 hrs by Western blot analysis; type: cell-based; settings: U-87MG ATCC
Method in brief: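 Cells grown in MEM (U87MG) or RPMI (U373MG) with 10% FBS, 5% CO2, 37 °C. Treated for 24 h with the indicated concentrations of morusin (DMSO stock). Whole-cell lysates immunoblotted for phosphorylated and total proteins, with β-actin as internal control.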

[15] = molecular target: Epidermal growth factor receptor (Homo sapiens) (UniProt P00533); assay: Inhibition of EGFR phosphorylation in human U373MG cells measured up to 25 uM after 24 hrs by Western blot analysis; type: cell-based; settings: U-373MG ATCC
Method in brief: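 U87MG and U373MG exposed to a range of morusin concentrations for 24 h. Whole-cell lysates immunoblotted for phosphorylated EGFR, with β-actin as internal control.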

LN-18 = assay: Effect on DcR2 expression in human LN18 cells upto 25 uM after 24 hrs by Western blot analysis; type: functional, cell-based
Method in brief: (§3)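 Cells exposed to a range of morusin concentrations for 24 h. Cell extracts immunoblotted for DR4, DR5, DcR1 and DcR2, with β-actin as internal control and HRP-conjugated secondary antibodies (1:5000).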

U373 MG [16] = assay: Effect on DcR2 expression in human U373MG cells upto 25 uM after 24 hrs by Western blot analysis; type: functional, cell-based; settings: U-373MG ATCC; method in brief: as §3
U-251 [17] = assay: Effect on DcR1 expression in human U251MG cells upto 25 uM after 24 hrs by Western blot analysis; type: functional, cell-based; method in brief: as §3
U-87 MG [18] = assay: Effect on DcR1 expression in human U87MG cells upto 25 uM after 24 hrs by Western blot analysis; type: functional, cell-based; settings: U-87MG ATCC; method in brief: as §3
U373 MG [19] = assay: Induction of DR5 expression in human U373MG cells at 25 uM by Western blot analysis; type: functional, cell-based; settings: U-373MG ATCC, TDE = time-dependent effect
Method in brief: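 Time course: U87MG and U373MG cells held at 25 μM morusin for the times indicated. Extracts immunoblotted (cIAP1 or DR5), with β-actin as loading control.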

[20] = Reduction of survivin expression in human U87MG cells at 25 uM by Western blot analysis; type: functional, cell-based; settings: U-87MG ATCC, TDE = time-dependent effect
Method in brief: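 Time course: U87MG and U373MG cells were exposed to 25 μM morusin for the indicated times. Whole-cell extracts were Western blotted, with β-actin as internal control.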

Chain of Epidermal growth factor receptor (Homo sapiens) (P00533 whole entry): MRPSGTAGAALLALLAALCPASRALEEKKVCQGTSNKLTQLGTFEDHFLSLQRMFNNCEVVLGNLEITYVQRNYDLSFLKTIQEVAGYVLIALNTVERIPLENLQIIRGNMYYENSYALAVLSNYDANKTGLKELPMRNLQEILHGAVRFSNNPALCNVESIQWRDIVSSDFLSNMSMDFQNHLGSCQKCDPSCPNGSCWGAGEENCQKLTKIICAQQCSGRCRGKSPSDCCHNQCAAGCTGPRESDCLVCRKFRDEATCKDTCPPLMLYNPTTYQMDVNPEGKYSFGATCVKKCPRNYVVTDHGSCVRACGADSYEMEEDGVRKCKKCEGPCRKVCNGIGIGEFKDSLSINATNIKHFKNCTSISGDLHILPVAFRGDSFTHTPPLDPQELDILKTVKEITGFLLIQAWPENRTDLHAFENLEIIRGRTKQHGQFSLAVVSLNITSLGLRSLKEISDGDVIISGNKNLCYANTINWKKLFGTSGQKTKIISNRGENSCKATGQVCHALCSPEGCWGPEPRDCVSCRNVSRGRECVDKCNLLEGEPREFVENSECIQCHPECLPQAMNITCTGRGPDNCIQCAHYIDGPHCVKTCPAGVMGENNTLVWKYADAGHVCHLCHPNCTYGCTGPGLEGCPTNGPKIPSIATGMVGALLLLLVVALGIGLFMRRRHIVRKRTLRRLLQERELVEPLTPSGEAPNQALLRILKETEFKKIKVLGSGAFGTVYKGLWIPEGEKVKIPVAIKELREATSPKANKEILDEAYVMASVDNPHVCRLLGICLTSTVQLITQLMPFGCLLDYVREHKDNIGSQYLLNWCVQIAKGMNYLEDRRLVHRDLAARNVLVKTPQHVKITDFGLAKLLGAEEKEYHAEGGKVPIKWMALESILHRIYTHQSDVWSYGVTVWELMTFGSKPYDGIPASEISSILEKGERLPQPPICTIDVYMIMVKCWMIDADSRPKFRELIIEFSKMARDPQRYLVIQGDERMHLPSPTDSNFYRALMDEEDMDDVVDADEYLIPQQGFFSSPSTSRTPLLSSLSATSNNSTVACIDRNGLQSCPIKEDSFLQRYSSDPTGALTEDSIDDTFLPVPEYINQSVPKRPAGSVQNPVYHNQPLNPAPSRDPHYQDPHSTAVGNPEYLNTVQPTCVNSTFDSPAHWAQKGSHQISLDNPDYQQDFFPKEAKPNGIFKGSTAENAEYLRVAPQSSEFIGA

## CC(C)=CCc1c(-c2ccc(O)cc2O)oc2c3c(cc(O)c2c1=O)OC(C)(C)C=C3 [MORUSIN]
[1]
  IC50: 24 µM
[2]
  CI: <0.8
U-87 MG [3]
  Activity: Active
U-87 MG [4]
  Activity: Active
U373 MG [5]
  Activity: Active
U-251 [6]
  Activity: inactive
U-87 MG [7]
  Activity: Active
[8]
  Activity: 10%
[9]
  inhibition: Dose-dependent effect
[10]
  Activity: Dose-dependent effect
[11]
  Activity: tde
[12]
  Activity: Active
[13]
  Activity: Active
[14]
  inhibition: Active
[15]
  inhibition: Active
LN-18
  Activity: inactive
U373 MG [16]
  Activity: inactive
U-251 [17]
  Activity: inactive
U-87 MG [18]
  Activity: inactive
U373 MG [19]
  Activity: tde
[20]
  inhibition: tde
